According to ChEMBL document CHEMBL1145158, “Selective substrate-based inhibitors of mammalian dimethylarginine dimethylaminohydrolase” (J Med Chem, 2005):

How the values were obtained:
[1] = Inhibition of [14C]-L-NMMA (1 umol/L) binding to dimethylarginine dimethylaminohydrolase of rat kidney homogenate
Outline: (§1)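 Rat kidney homogenized in PBS with PMSF 1 mM and leupeptin, pepstatin, chymostatin (5 µg/mL each), then spun; high-speed supernatant used as enzyme source (both DDAH isoforms). [14C]L-NMMA 1 µmol/L added, 1 h at 37 °C; stopped with neutral-pH Dowex resin binding unmetabolized L-NMMA. [14C]citrulline counted by scintillation. Screening at 1 mM or 100 µM; IC50 determined for actives.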

Rattus norvegicus [2] = species: Rattus norvegicus; assay: Inhibition of [14C]-L-NMMA (1 umol/L) binding to dimethylarginine dimethylaminohydrolase of rat kidney homogenate at 1 mM; outline: as §1
Rattus norvegicus [3] = species: Rattus norvegicus; assay: Inhibition of [14C]-L-NMMA (1 umol/L) binding to dimethylarginine dimethylaminohydrolase of rat kidney homogenate 100 uM; outline: as §1

| IC50 [1] [µM] | inhibition (Rattus norvegicus [2]) [%] | inhibition (Rattus norvegicus [3]) [%] | SMILES |
| --- | --- | --- | --- |
| 189 | 90 |  | COCC/N=C(\N)NCC[C@H](N)C(=O)O |
| 325 | 85 |  | CN(C)C(=N)NCC[C@H](N)C(=O)O |
| 111 |  | 64 | CCCOC(=O)[C@@H](N)CC/N=C(\N)NCCOC |
| 1510 | 48 |  | C/N=C(\N)NCC[C@H](N)C(=O)O |
| 189 |  | 30 | COCCN/C(N)=N/CC[C@H](N)C(=O)OC(C)C |
| 264 | 74 |  | N/C(=N\CC[C@H](N)C(=O)O)N1CCCCC1 |
| 300 | 100 |  | CC/N=C(\N)NCC[C@H](N)C(=O)O |
| 22 |  | 100 | COCCNC(=N)NCCC[C@H](N)C(=O)O |
| 301 | 97 |  | CC(C)OCC/N=C(\N)NCC[C@H](N)C(=O)O |
| 20 |  | 83 | COCC/N=C(/N)NCCC[C@H](N)C(=O)OC |
